Screens deposited in PubChem BioAssay by several laboratories.
CSN inh: inhibitors of CSN-mediated cullin deneddylation, primary screen, biochemical, fluorescence polarization, uHTS. Purified CSN, SCF-Nedd8-OG deneddylation. inhibition, % at 12.5 µM. actives 0.38% (n = 360,000);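 active means pattern-corrected inhibition above about 35%, with an unprinted fluorescence ratio check between 0.5 and 1.5, limit read from the data, passing the limit was not always enough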;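 further: 0% = enzyme with substrate and 100% = substrate without enzyme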
Target sequence (Q92905 whole entry, looked up, one chain of several): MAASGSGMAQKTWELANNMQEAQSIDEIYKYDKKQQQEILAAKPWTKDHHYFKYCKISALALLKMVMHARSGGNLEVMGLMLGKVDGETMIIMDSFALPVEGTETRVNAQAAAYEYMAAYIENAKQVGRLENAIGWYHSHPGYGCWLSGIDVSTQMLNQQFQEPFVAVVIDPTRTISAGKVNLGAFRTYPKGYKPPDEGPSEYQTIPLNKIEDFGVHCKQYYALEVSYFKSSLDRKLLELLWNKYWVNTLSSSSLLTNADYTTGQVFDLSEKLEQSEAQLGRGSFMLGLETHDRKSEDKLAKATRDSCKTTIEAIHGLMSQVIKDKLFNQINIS
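Detection – fluorescence polarization · System – HEK293T-derived human Csn5 enzyme · Controls – substrate-only high control, full reaction low control · Timing – 90 min, room temperature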
HNF4A DNA FP: change in binding of human HNF4A to DNA, primary screen, biochemical, fluorescence polarization, FITC-DNA. Hepatocyte nuclear factor 4-alpha (Homo sapiens), P41235. 1 h. activity change, % at 10 µM. actives 0.3% (n = 360,000); in the data active means activity change above about 30%, passing the limit was not always enough
Rtt109 Vps75: inhibitors of C. albicans Rtt109/Vps75 HAT, primary screen, biochemical, ThioGlo CoA-SH fluorescence, plate reader | AID 540336, 2011 | inhibition, % at 34.9 µM | actives 0.16% (n = 330,000) | purified Rtt109/Vps75, 4 h;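 active means inhibition of at least 50% in every replicate; inconclusive means best replicate reaches 50% inhibition but some replicates fall short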
TPT1 inhibitor: Candida albicans TPT1 enzyme inhibitors, primary screen, biochemical, fluorescence polarization. recombinant caTPT1, FP RNA substrate dephosphorylation. AID 1962, 2009. tRNA 2'-phosphotransferase TPT1 (Candida albicans SC5314). actives 0.81% (n = 300,000). inhibition, % at 5 µM;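 active means inhibition above the mean of all tested compounds plus 3 SD, set per screening campaign, cut at about 24% in these data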;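 further: plate controls were DMSO alone for no effect and ferristatin control at 100 nM for full effect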
* marks the source's active call; other numbers are inactive results; ? = inconclusive; nt = no result shown. Hits are enriched below; roughly 1.2% of the tested compounds scored in any of these assays.

SMILES	CSN inh	HNF4A DNA FP	Rtt109 Vps75	TPT1 inhibitor
CC1CN(C2CCCCC2)C(=S)N(c2ccccc2)C1=O (centres undefined)	4	1	1	nt
COc1cccc(C(=O)NC2CC3CCCC(C2)N3CC(=O)Nc2ccc(N(C)C)cc2)c1 (centres undefined)	5	-2	8	-2
CCc1ccccc1NC(=O)CN1CCN(C(=O)CNC(=O)Cc2cccc3ccccc23)CC1	4	34*	-4	nt
O=C(NCCc1ccccc1)c1cc(S(=O)(=O)N2CCOCC2)ccc1F	3	1	19	4
Cc1[nH]c2ccccc2c1/C=N/NC(=O)c1ccccc1	-2	1	-5	0
COc1ccc2cc(CCNS(=O)(=O)c3c(C)cc(C)cc3C)c(=O)[nH]c2c1	-1	2	1	-2
Fc1ccccc1C1CC(c2ccco2)=Nc2ccccc2S1 (centres undefined)	2	4	83*	0
Cc1cccc(C)c1NC(=O)CN1CCN(C(=O)CNC(=O)Cc2cccc3ccccc23)CC1	7	0	nt	nt
CCOC(=O)C1=CCC(c2ccccc2)N(S(=O)(=O)c2ccccc2C)C1 (centres undefined)	92*	4	nt	nt
Cc1cc(Cl)ccc1NC(=O)CSc1nnc(Cc2cccs2)n1Cc1ccco1	-1	42*	4	4
Cc1cc(C)c2cc3c(N)c(C(=O)Nc4c(C)[nH]c(=O)[nH]c4=O)sc3nc2c1	0	5	-2	48*
Cc1cc(N)nc(SCC(=O)N2C(C)CCCC2C)n1 (centres undefined)	3	2	-12	1
O=S(=O)(Nc1nc(-c2ccco2)c(-c2ccco2)s1)c1ccc(F)cc1F	39*	-9	nt	nt
Cc1ccc(NC(=O)c2ccc(Cl)c(N3C(=O)CCC3=O)c2)cc1	-1	55*	5	1
CC(C)(C)c1ccc(CC(=O)N2CCC2(C)C(=O)NCc2cccc3ccccc23)cc1 (centres undefined)	5	-6	nt	nt
Cc1cc2nc(-c3cccc(Br)c3)c(CC(C)(C)C)n2c(C)c1Br	132*	1	nt	nt
COc1ccc(Nc2ccc(S(=O)(=O)N3CCCCC3)cc2[N+](=O)[O-])cc1Cl	0	0	-3	-1
O=C1c2cc(Cl)ccc2OC2(CCNCC2)C12CC(c1ccc(Cl)cc1)=NO2 (centres undefined)	68*	18	-4	-6
COc1cccc(C(=O)/C=C/Nc2ccc(S(=O)(=O)Nc3onc(C)c3C)cc2)c1	-9	85*	-4	-3
CCCCc1ccc(-n2c(Cc3cccs3)n[nH]c2=S)cc1	-5	1	72*	3
Cc1sc2c(c1C)C(=O)/C(=C\Nc1ccncc1)S(=O)(=O)N2C	35*	7	3	-2
COc1ccc(C2=CC(=O)C=CC2=O)cc1	nt	nt	104*	nt
COc1ccc(S(=O)(=O)N(C)CC(=O)NCCCn2ccnc2)cc1Cl	2	2	4	-1
CN(CC(=O)Nc1ncn[nH]1)S(=O)(=O)c1ccc(Cl)cc1	-4	-2	-3	4
Fc1ccc2nc(N3CCCC3)sc2c1	-6	34*	-3	-1
SMILES	CSN inh	HNF4A DNA FP	Rtt109 Vps75	TPT1 inhibitor
O=C(NC1CC1)c1cccc2c1C(=O)c1ccc(N3CCC(N4CCCCC4)CC3)cc1S2(=O)=O	43*	45	nt	nt
CCOC(=O)COc1ccc(Br)cc1/C=C/c1[nH]c(=O)[nH]c(=O)c1[N+](=O)[O-]	39*	-3	10	2
Cc1ccnc(SCc2ccc(C(=O)O)cc2)n1	2	69*	1	2
O=C(NCc1ccc(Cl)cc1)c1cc(S(=O)(=O)N2CCCCC2)c[nH]1	-1	1	3	1
CCc1cccc(NC(=O)C2CCCN(c3ncnc4c3nc3n4CCCCC3)C2)c1 (centres undefined)	0	-2	87*	2
CCCn1c(=N)n(CC(=O)c2ccc([N+](=O)[O-])cc2)c2ccccc21	-2	-2	-2	5
O=C(CCN1CCC(c2ccccc2)C1)c1ccccc1 (centres undefined)	5	3	-7	0
CCCCCCCCCn1c2c(c(=N)c3c1CCC3)CCC2	1	0	68*	-5
Cn1c(/C(C#N)=C/c2cccc(O)c2)nc2ccccc21	2	-3	-4	0
COc1ccc(Cn2c(-c3ccc(C)cc3)nc3c(c(=O)c4ccccc4n3C)c2=O)cc1	44*	8	2	2
C=CCN1CC(C(=O)N2CCC(Cc3ccc(Cl)cc3)(C(=O)OCC)CC2)CC1=O (centres undefined)	1	36*	-1	-1
COc1cc(C(=O)NCCSc2ccc(Br)cc2)cc(OC)c1OC	70*	1	nt	0
COc1ccc(Cc2nnc(NC(=O)C3CCN(C(=O)c4ccco4)CC3)s2)cc1	1	3	-7	-2
COc1cccc(OCc2cc(/C=N/Nc3ccc(C(=O)O)cc3)ccc2OC)c1	6	5	50*	5
O=C1/C(=C/c2ccco2)SC(=S)N1CC1CCCO1 (centres undefined)	27	-2	5	8
CCn1c2ccccc2c2cc(NC(=O)c3coc(=O)c(Br)c3)ccc21	-14	-46	nt	9
S=c1[nH]nc(-c2cc(-c3ccccc3)n[nH]2)n1/N=C/c1c(Cl)cccc1Cl	46*	-6	1	-1
Cc1ccc(-c2nn(-c3ccccc3)cc2/C=C2\SC(=S)N(CC(=O)O)C2=O)cc1	2	-10	3	1
C#CCOCCOCCOCCNc1nc(N2CCN(C(=O)CCCCCCCCCCNC(=O)[C@H](CO)n3cc(CCCSC)nn3)CC2)nc(N2CCN(C(=O)CCCCCCCCCCNC(=O)[C@H](CCCN=C(N)N)n3cc(C[C@@H](C)CC)nn3)CC2)n1	131*	279	?	-3
CC(=O)NCCN=C(C)c1sc2ccccc2c1O	0	-3	8	1
O=C(O)c1ccccc1C=NNc1ccc([N+](=O)[O-])cn1	2	1	9	nt
COc1ccc(CCNC(=O)c2ccc3c(c2)NC(=O)C(C(C)C)N3)cc1OC (centres undefined)	-1	1	-3	-1
COc1ccc(CN(C)C(=O)c2cc(S(=O)(=O)N3CCCCCC3)ccc2OC)cc1OC	-1	6	57*	0
CCN(CC)c1ccc(/C=N/NC(=O)c2cccc(S(=O)(=O)Nc3ccccc3OC)c2)cc1	14	11	-13	1
COc1ccc(S(=O)(=O)N2CCCCCC2)cc1C(=O)N(C)Cc1ccc(F)cc1	2	1	4	-1
CCOC(=O)N1CCC2(CC1)C(C#N)=C(N)Oc1c2sc2nc(C)cc(C)c12	-4	-1	3	2
Cc1ccccc1/C=N/n1c(-c2cc(-c3ccccc3)n[nH]2)n[nH]c1=S	13	-1	1	-1
Cc1cc(NC(=O)/C(C#N)=C\c2ccc(-c3ccc(SC(F)F)cc3)o2)n(-c2ccccc2)n1	81*	163	-6	nt
O=C1NC2(CCCCC2)Cc2ccccc21	0	1	nt	2
